In ChEMBL document CHEMBL2401698 (J Med Chem, 2013):
Activity calls are given as the source filed them.

Key:
[1] = target: T1, Adenosine receptor A3 (Mus musculus) (UniProt Q61618); experiment: Agonist activity at mouse adenosine A3 receptor expressed in HEK293 cell membranes assessed as inhibition of forskolin-stimulated cAMP production preincubated for 30 mins prior to forskolin-treatment measured after 15 mins by ELISA relative to control; type: functional, cell-based
T1 sequence (whole entry): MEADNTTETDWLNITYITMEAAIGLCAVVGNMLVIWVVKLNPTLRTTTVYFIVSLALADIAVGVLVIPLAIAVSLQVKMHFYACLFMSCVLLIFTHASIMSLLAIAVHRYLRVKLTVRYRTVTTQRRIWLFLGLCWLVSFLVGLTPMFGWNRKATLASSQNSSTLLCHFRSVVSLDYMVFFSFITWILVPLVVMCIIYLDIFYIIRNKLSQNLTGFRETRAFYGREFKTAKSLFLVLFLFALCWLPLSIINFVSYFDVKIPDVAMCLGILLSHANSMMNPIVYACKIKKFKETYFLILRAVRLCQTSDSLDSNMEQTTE

[2] = target: T2, Adenosine receptor A3 (Mus musculus, UniProt Q61618); experiment: Agonist activity at mouse adenosine A3 receptor expressed in HEK293 cell membranes assessed as inhibition of forskolin-stimulated cAMP production preincubated for 30 mins prior to forskolin-treatment measured after 15 mins by ELISA; type: functional, cell-based
T2 sequence (Q61618 whole entry): T1 sequence (whole entry)

[3] = target: T1, Adenosine receptor A3 (Mus musculus); experiment: Activity at mouse adenosine A3 receptor expressed in HEK293 cell membranes assessed as inhibition of forskolin-stimulated cAMP production preincubated for 30 mins prior to forskolin-treatment measured after 15 mins by ELISA relative to 2-chloro-N6-(3-iodobenzyl)adenosine-5'-N-methyluronamide; type: functional, cell-based
[4] = target: T3, Adenosine receptor A3 (Homo sapiens) (UniProt P0DMS8); experiment: Activity at human adenosine A3 receptor expressed in CHO cell membranes assessed as inhibition of forskolin-stimulated cAMP production at 10 uM preincubated for 30 mins prior to forskolin-treatment measured after 15 mins by ELISA relative to 5'-N-ethylcarboxamidoadenosine; type: functional, cell-based
T3 sequence (whole entry): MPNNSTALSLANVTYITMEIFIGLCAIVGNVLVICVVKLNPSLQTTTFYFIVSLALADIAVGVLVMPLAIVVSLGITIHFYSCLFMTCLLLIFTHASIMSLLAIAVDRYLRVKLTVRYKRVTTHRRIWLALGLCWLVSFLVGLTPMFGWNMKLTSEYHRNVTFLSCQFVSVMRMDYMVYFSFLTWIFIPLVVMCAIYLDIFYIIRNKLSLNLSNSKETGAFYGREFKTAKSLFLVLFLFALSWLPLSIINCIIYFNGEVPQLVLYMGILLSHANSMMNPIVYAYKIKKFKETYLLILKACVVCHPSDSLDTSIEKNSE
Outline: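 Whole CHO cells stably expressing hA3AR, plated 24 h, washed with DMEM/50 mM HEPES pH 7.4. […] Forskolin (10 μM) then added for 15 min. Lysed in 0.1 M HCl; cAMP by enzyme immunoassay at 450 nm. Efficacy as % of reference maximum; mean ± SEM, n = 3–5.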

[5] = target: Adenosine receptor A2a (Mus musculus) (UniProt Q60613); experiment: Displacement of [3H]2-[p-(2-carboxyethyl)phenylethylamino]-5'-N-ethylcarboxamidoadenosine from mouse adenosine A2A receptor expressed in HEK293 cell membranes at 10 uM after 60 mins by liquid scintillation counting analysis relative to control
Chain of Adenosine receptor A2a (Mus musculus) (Q60613 whole entry): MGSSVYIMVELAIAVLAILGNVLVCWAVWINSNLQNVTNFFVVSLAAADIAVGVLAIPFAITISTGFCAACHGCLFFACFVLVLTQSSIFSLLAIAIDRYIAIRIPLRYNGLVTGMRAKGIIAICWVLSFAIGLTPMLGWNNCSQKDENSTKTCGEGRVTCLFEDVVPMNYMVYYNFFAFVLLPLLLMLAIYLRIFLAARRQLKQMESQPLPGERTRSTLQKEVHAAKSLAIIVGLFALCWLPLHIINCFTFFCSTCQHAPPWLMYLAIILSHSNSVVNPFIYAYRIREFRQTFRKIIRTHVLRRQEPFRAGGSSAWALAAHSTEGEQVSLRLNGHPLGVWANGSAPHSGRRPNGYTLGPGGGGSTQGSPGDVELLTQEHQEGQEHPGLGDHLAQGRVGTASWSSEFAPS

[6] = target: T4, Adenosine receptor A1 (Mus musculus) (UniProt Q60612); experiment: Displacement of [125I]N6-(4-amino-3-iodobenzyl)adenosine-5'-N-methyluronamide from mouse adenosine A1 receptor expressed in HEK293 cell membranes at 10 uM after 60 mins by liquid scintillation counting analysis relative to control
T4 sequence (whole entry): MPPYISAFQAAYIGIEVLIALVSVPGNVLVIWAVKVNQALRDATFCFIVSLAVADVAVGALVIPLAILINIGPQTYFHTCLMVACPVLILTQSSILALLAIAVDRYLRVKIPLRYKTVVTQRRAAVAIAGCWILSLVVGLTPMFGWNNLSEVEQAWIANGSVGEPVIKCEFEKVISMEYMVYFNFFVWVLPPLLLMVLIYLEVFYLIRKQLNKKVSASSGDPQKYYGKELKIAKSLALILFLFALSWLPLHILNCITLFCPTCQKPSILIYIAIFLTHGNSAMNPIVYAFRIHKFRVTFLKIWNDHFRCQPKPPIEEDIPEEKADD

[7] = target: Adenosine receptor A2a (Homo sapiens) (UniProt P29274); experiment: Displacement of [3H]2-[p-(2-carboxyethyl)phenylethylamino]-5'-N-ethylcarboxamidoadenosine from human adenosine A2A receptor expressed in HEK293 cell membranes at 10 uM after 60 mins by liquid scintillation counting analysis relative to control
Chain of Adenosine receptor A2a (Homo sapiens) (P29274 whole entry): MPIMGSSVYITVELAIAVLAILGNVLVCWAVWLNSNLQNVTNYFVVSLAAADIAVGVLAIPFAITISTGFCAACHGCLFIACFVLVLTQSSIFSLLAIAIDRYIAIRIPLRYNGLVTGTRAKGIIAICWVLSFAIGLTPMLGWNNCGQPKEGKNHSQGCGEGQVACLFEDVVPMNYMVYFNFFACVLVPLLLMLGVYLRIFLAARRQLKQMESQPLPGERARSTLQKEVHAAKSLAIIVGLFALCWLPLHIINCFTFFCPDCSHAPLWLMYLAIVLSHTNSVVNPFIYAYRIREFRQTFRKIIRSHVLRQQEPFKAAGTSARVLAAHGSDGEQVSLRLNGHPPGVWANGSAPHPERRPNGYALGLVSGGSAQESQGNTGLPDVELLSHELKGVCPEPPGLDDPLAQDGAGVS

[8] = target: T5, Adenosine receptor A1 (Homo sapiens) (UniProt P30542); experiment: Displacement of [3H]N6-R-phenylisopropyladenosine from human adenosine A1 receptor expressed in CHO cell membranes at 10 uM after 60 mins by liquid scintillation counting analysis relative to control
T5 sequence (whole entry): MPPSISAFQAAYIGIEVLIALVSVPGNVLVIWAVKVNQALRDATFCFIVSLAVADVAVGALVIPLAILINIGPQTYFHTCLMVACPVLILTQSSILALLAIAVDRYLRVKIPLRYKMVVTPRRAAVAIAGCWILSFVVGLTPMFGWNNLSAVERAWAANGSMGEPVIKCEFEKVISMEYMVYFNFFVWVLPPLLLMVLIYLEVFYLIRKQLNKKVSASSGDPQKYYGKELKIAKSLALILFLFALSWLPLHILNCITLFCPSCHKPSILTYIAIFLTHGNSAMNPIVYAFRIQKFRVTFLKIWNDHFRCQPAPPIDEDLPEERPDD

[9] = target: T4, Adenosine receptor A1 (Mus musculus); experiment: Agonist activity at mouse adenosine A1 receptor expressed in HEK293 cell membranes assessed as inhibition of forskolin-stimulated cAMP production up to 10 uM […] measured after 15 mins […]; type: functional, cell-based
Outline: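 2 × 10^5 cells/tube coincubated with forskolin (10 μM) and ligand, up to 10 μM, for 15 min at 37 °C. Stopped with 1 N HCl; cAMP by competitive binding assay. Full agonist 44 as reference; sigmoidal fit; mean ± SEM, n = 4–7.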

[10] = system: CHO; experiment: Selectivity ratio of Ki for human adenosine A2A receptor expressed in HEK293 cell membranes to Ki for human adenosine A3 receptor expressed in CHO cell membranes; type: cell-based
[11] = target: Adenosine receptors; A1 & A3 (Homo sapiens) (UniProt P30542+P0DMS8); experiment: Selectivity ratio of Ki for human adenosine A1 receptor to Ki for human adenosine A3 receptor
[12] = organism: Mus musculus; experiment: Selectivity ratio of Ki for mouse adenosine A1 receptor to Ki for mouse adenosine A3 receptor
[13] = organism: Mus musculus; experiment: Selectivity ratio of Ki for mouse adenosine A2A receptor to Ki for mouse adenosine A3 receptor
[14] = system: Mus musculus; experiment: Antiallodynic activity in CD-1 mouse chronic constriction injury-induced neuropathic pain model assessed as reversal of mechanoallodynia at 3 micromol/kg, ip measured 1 to 5 hrs post-treatment in presence of MRS1523; type: functional, organism-based
[15] = system: Mus musculus; experiment: Antiallodynic activity in CD-1 mouse chronic constriction injury-induced neuropathic pain model assessed as effect on contralateral paw withdrawal threshold at 3 micromol/kg, ip; type: functional, organism-based
Outline: (§1)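 Male CD-1 mice (25–30 g) with chronic constriction injury of left sciatic nerve under isoflurane. At peak mechanoallodynia on day 7, given 3 μmol/kg ip in 5% DMSO/saline, or vehicle; n = 6. Paw withdrawal thresholds (g) measured on ipsilateral and contralateral paws over time. Experimenters blinded.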

[16] = system: Mus musculus; experiment: Antiallodynic activity in CD-1 mouse chronic constriction injury-induced neuropathic pain model assessed as reversal of mechanoallodynia at 3 micromol/kg, ip at 1 hr post-treatment; type: functional, organism-based; outline: as §1
[17] = system: Mus musculus; experiment: Antiallodynic activity in adenosine A3 receptor knockout C57BL/6J mouse chronic constriction injury-induced neuropathic pain model assessed as reversal of mechanoallodynia at 3 micromol/kg, ip measured 1 to 5 hrs post-treatment
[18] = target: T1, Adenosine receptor A3 (Mus musculus); experiment: Displacement of [125I]N6-(4-amino-3-iodobenzyl)adenosine-5'-N-methyluronamide from mouse adenosine A3 receptor expressed in HEK293 cell membranes at 10 uM after 60 mins by liquid scintillation counting analysis relative to control
[19] = target: T6, Adenosine receptor A1 (Mus musculus, UniProt Q60612); experiment: Partial agonist activity at mouse adenosine A1 receptor expressed in HEK293 cell membranes assessed as inhibition of forskolin-stimulated cAMP production preincubated for 30 mins prior to forskolin-treatment measured after 15 mins by ELISA; type: functional, cell-based
T6 sequence (Q60612 whole entry): T4 sequence (whole entry)

[20] = target: T6, Adenosine receptor A1; experiment: Agonist activity at mouse adenosine A1 receptor expressed in HEK293 cell membranes assessed as inhibition of forskolin-stimulated cAMP production preincubated for 30 mins prior to forskolin-treatment measured after 15 mins by ELISA; type: functional, cell-based

SMILES	Emax [1] [%]	Efficacy [4] [%]	inhibition [5] [%]	inhibition [6] [%]	inhibition [7] [%]	inhibition [8] [%]	further results
CNC(=O)[C@@]12C[C@@H]1[C@@H](n1cnc3c(NCCc4ccccc4)nc(C#Cc4ccccc4)nc31)[C@H](O)[C@@H]2O	47	105	1	25	32	11	EC50 [2]: 3.33 nM; Efficacy [3]: 115%
CNC(=O)[C@@]12C[C@@H]1[C@@H](n1cnc3c(NCCc4ccc(S(=O)(=O)O)cc4)nc(C#Cc4ccccc4)nc31)[C@H](O)[C@@H]2O		93.8	0	7	1	9	
CCNc1nc(C#Cc2ccccc2)nc2c1ncn2[C@H]1[C@H](O)[C@H](O)[C@@H]2C[C@@H]21			49	49			
O[C@@H]1[C@H](O)[C@@H]2C[C@@H]2[C@H]1n1cnc2c(NCc3cccc(Cl)c3)nc(C#Cc3ccc(-c4ccccc4)cc3)nc21			0				
OC[C@H]1O[C@@H](n2cnc3c(NC4CCCC4)nc(Cl)nc32)[C@H](O)[C@@H]1O							EC50 [20]: 17.7 nM
CNc1nc(C#Cc2ccccc2)nc2c1ncn2[C@H]1[C@H](O)[C@H](O)[C@@H]2C[C@@H]21			8				

Further lines, with some results ahead:

Emax [1] [%]	Efficacy [4] [%]	inhibition [5] [%]	inhibition [6] [%]	inhibition [7] [%]	inhibition [8] [%]	SMILES	further results
	7.2	1	18	15	10	O=S(=O)(O)c1ccc(CCNc2nc(C#Cc3ccccc3)nc3c2ncn3[C@H]2[C@H](O)[C@H](O)[C@@H]3C[C@@H]32)cc1	
41						CNC(=O)[C@H]1O[C@@H](n2cnc3c(NCc4cccc(I)c4)nc(Cl)nc32)[C@H](O)[C@@H]1O	
50	98.2	1	15	7	16	CNC(=O)[C@@]12C[C@@H]1[C@@H](n1cnc3c(NCc4cccc(Cl)c4)nc(C#Cc4cccc(S(=O)(=O)O)c4)nc31)[C@H](O)[C@@H]2O	inhibition [9]: inactive; EC50 [2]: 2.6 nM; Efficacy [3]: 89.3%; Ratio Ki [10]: > 10000; Ratio Ki [11]: > 10000; Ratio Ki [12]: > 1000; Ratio Ki [13]: > 1000; Activity [14]: Active; Activity [15]: inactive; Activity [16]: Active; Activity [17]: inactive
		16	23			O[C@@H]1[C@H](O)[C@@H]2C[C@@H]2[C@H]1n1cnc2c(NCC(c3ccccc3)c3ccccc3)nc(C#Cc3ccccc3Cl)nc21	inhibition [18]: 54%
45	96.8	14		23		CNC(=O)[C@@]12C[C@@H]1[C@@H](n1cnc3c(NCc4cccc(Cl)c4)nc(C#Cc4ccc(S(=O)(=O)O)cc4)nc31)[C@H](O)[C@@H]2O	EC50 [2]: 13 nM; Efficacy [3]: 95.7%; Activity [15]: inactive; Activity [16]: Active; EC50 [19]: 495 nM; Activity [17]: Active
		11	47			CCNc1nc(C#Cc2ccccc2Cl)nc2c1ncn2[C@H]1[C@H](O)[C@H](O)[C@@H]2C[C@@H]21	inhibition [18]: 50%
